Data set [1] is described as follows: Antiproliferative activity against human HCT116 cells after 72 hrs by MTT assay. Type of data set: functional, cell-based. As to conditions: HCT-116, 72 h. In a few lines: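 Cells in RPMI-1640 with 10% FBS, penicillin/streptomycin, 37 °C, 5% CO₂; seeded 3000-5000 cells/well, left overnight (16 h), then medium replaced with fresh medium holding serial dilutions in triplicate for 72 h. MTT read-out; viability = absorbance of treated/solvent control × 100%. Stattic served as reference.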
Background: Tetrazolium dyes change colour on reduction, which living cells bring about.

Data set [2] has as its system MDA-MB-231. As to the kind of experiment: Potency index, ratio of stattic IC50 to compound IC50 for human MDA-MB-231 cells. The format is functional.
The subject of data set [3] is HCT-116. As to the kind of experiment: Potency index, ratio of stattic IC50 to compound IC50 for human HCT116 cells. The format is functional.
Data set [4] can be described thus: Effect on total STAT3 protein level in human MDA-MB-231 cells at 1 to 5 uM after 24 hrs by Western blot method. The format is cell-based. As to conditions: mda-mb-231, 24 h. An outline of the steps:
(§1)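 MDA-MB-231 cells treated 24 h, trypsinised and lysed in RIPA buffer (50 mM Tris-HCl pH 7.4, 150 mM NaCl, 0.25% deoxycholate, 1% NP-40, 1 mM EDTA, protease inhibitors). Equal total protein from whole-cell lysates immunoblotted; Stattic 5 µM used as comparator.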
For orientation: In western blotting, separated proteins are transferred to a membrane and probed.

The target in data set [5] is Signal transducer and activator of transcription 3 (Homo sapiens) (UniProt P40763). The data set can be described thus: Inhibition of STAT3 dimer DNA binding activity in human MDA-MB-231 nuclear extract at 1 to 5 uM preincubated for 24 hrs followed by addition of [32P]hSIE by electrophoretic mobility shift assay. In a few lines:
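Cells treated 24 h in fresh growth medium. Nuclear extracts of equal total protein incubated with ³²P-labelled hSIE oligonucleotide probe and resolved by EMSA; Stattic 5 µM as comparator.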
On the technique in general: A gel shift assay detects complexes by their altered migration in electrophoresis.

Data set [6] concerns MDA-MB-231. The data set can be described thus: Induction of apoptosis in human MDA-MB-231 cells assessed as increase in cleaved PARP expression at 1 to 5 uM after 24 hrs by Western blot method. The format is functional, cell-based. An outline of the steps:
as §1

Data set [7] has as its system MDA-MB-231. As to the kind of experiment: Induction of apoptosis in human MDA-MB-231 cells assessed as late apoptotic cells at 1 uM after 24 hrs by Annexin-V FITC/propidium iodide staining based flow cytometry (reference value: 1.8%). The format is functional.
The subject of data set [8] is MDA-MB-231. As to the kind of experiment: Induction of apoptosis in human MDA-MB-231 cells assessed as necrotic cells at 3 uM after 24 hrs by Annexin-V FITC/propidium iodide staining based flow cytometry (reference value: 4.1%). Type of data set: functional.
The test system of data set [9] is MDA-MB-231. The data set can be described thus: Induction of apoptosis in human MDA-MB-231 cells assessed as early apoptotic cells at 7 uM after 24 hrs by Annexin-V FITC/propidium iodide staining based flow cytometry (reference value: 3.8%). The format is functional.
The subject of data set [10] is MDA-MB-231. The data set can be described thus: Induction of ROS generation in human MDA-MB-231 cells at 1 uM after 24 hrs by DCFH-DA staining based flow cytometry relative to control. The format is functional. An outline of the steps: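 3 × 10⁵ cells/well in 6-well plates treated 24 h (0, 1, 3, 5 µM). Medium replaced with serum-free medium holding DCFH-DA at 10 µM final, 20 min at 37 °C. Cells washed twice, trypsinised, resuspended in warm PBS and read by flow cytometry.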

The subject of data set [11] is Mus musculus. The data set can be described thus: Toxicity in ICR mouse implanted with mouse 4T1 cells assessed as body weight loss at 10 mg/kg, ip daily for 11 days measured daily during compound dosing. The format is organism-based. The conditions noted are these: in vivo, 264 h. An outline of the steps: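 4T1-bearing male ICR mice (5 weeks, 6/group), dosed i.p. with PBS/DMSO (8:2) vehicle control. Body weight recorded daily. BI% = (1 − mean treated/mean control body weight) × 100.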

Active and inactive are the calls of the source. The rule behind the calls is not given here.

Chain of Signal transducer and activator of transcription 3 (Homo sapiens) (P40763 whole entry): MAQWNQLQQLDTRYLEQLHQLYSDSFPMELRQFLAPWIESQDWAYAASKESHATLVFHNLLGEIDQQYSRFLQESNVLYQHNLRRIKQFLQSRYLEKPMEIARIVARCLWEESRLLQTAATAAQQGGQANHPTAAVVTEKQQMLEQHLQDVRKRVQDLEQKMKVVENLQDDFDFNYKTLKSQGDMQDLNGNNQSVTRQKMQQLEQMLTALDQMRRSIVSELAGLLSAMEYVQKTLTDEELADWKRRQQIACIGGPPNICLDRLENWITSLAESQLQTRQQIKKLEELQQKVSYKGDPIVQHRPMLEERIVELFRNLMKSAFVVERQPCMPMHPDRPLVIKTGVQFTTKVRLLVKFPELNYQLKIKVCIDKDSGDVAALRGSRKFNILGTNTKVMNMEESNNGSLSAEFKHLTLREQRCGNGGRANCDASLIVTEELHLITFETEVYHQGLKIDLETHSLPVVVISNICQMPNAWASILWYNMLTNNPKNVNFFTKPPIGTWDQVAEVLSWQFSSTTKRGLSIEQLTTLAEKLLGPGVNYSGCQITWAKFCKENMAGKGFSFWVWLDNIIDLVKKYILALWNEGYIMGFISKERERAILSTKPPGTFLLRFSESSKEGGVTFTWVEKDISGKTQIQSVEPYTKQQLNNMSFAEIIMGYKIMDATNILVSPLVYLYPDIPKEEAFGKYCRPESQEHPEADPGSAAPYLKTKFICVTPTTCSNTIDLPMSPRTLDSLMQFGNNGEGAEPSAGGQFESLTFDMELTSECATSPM

One may read the IC50 as the concentration that gives 50% inhibition. Read a high IC50 as weaker potency in that assay. `O=S1(=O)C=Cc2cccc(Nc3cccc(C(F)(F)F)c3)c21` displayed an IC50 in data set [1] of 330 nM. The “Ratio IC50” value in data set [2] and in [3] was 1.5 - 12 in each case. The Activity result in data set [4] is reported as “Non-Toxic”; in [7] it was 3.4%; in data set [8] it was 5.8%; in data set [9] it was 12.2%; in [11] it was “Non-Toxic”. Besides, the inhibition result in [5] is “Active”. For the same compound, in data set [6], the outcome was Active. In addition, in [10], the “fold change (FC)” value worked out at 1.37.
